Screens as filed in PubChem.
STAT1 inh: reduces IFN-gamma driven STAT1 reporter signal; NIH 3T3 STAT1-luciferase reporter, luminescence; inhibition, % at 5.5 µM; 200,000 compounds, 0.35% hits; AID 920;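 active means inhibition above a set limit, the mean inhibition across all tested compounds plus 3 SD, cut at about 34% in these data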;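 further: 0% = IFN-gamma with DMSO and 100% = IFN-gamma with 300 µM nifuroxazide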
STAT1 act-1: activators of IFN-gamma induced STAT1 signaling; NIH 3T3 STAT1-luciferase reporter, luminescence; 100% = IFN-gamma alone, no compound; activation (% of control), % at 5.5 µM; 200,000 compounds, 2.6% hits; AID 932;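 active means activation above the screen-wide mean activation plus 3 SD, cut at about 130% in these data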;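 further: raw ratio to IFN-gamma control signal so 100% means no change and 0% no light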
STAT3 inh: STAT3 signaling inhibition; inhibition, % at 5.5 µM; U3A cells, IL-6 STAT3-luciferase reporter, luminescence; host cell line lacks STAT1; AID 862; 190,000 compounds, 0.89% hits;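 active means inhibition above the mean inhibition across all screened compounds plus 3 SD, cut at about 44% in these data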;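 further: 0% = DMSO only wells and 100% = 100 µM nifuroxazide control wells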
NF-kB expr up: raises NF-kB expression in human neuronal cells. fold change at 12.5 µM. NF-kB reporter expression; stronger effect = higher value. AID 1239. 190,000 compounds, 1.6% hits; in the data active means fold change above about 3.3
APP 5'UTR act: APP 5'UTR luciferase reporter activation; SH-SY5Y APP 5'UTR luciferase reporter, luminescence; zero percent = DMSO vehicle wells; activation, % at 2 µM; 190,000 compounds, 1% hits; AID 1276;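 active means activation above a set limit, based on mean plus 3 SD of controls, cut at about 140% in these data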
STAT3 act-1: STAT3 signaling activation | U3A cells, IL-6 STAT3-luciferase reporter, luminescence; 100% = signal with IL-6 EC80 alone | activation (% of control), % at 5.6 µM | 190,000 compounds, 0.91% hits | AID 871;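 active means activation above the screen-wide mean of compound activation plus 3 SD, cut at about 130% in these data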;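 further: 0% = background luminescence of wells with medium and substrate only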
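Material: STAT3-luciferase reporter U3A cells; Probe or stimulus: IL-6 (33 ng/mL); Incubation: compound pre-incubation 1 h before IL-6, then 6 h stimulation at 37 °C; Technique: luminescence from STAT3-driven luciferase reporter; Evaluation: % activation versus median of IL-6-stimulated wells; Controls: IL-6-only high control.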
STAT3 act-2: confirmation of STAT3 signaling activators; shares compounds with STAT3 act-1; potentiation (% of control), % at 5.7 µM; 1,200 compounds, 64% hits; U3A STAT3-luciferase reporter, IL-6 potentiation, luminescence; U3A cells lack STAT1; 100 means same as IL-6 alone;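 active means percent activation of the STAT3 luciferase reporter above a set limit taken from the earlier primary screen, cut at about 130% in these data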;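 further: 0% = background signal of medium plus substrate and 100% = median of IL-6 with DMSO wells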
NFkB act STAT3ct: NF-kappaB activation in STAT3 activator counter-screen; 1,200 compounds, 11% hits; AID 1309; shares compounds with STAT3 act-1; activation (% of control), % at 5.7 µM; human cells, NF-kappaB reporter activation; in the data active means activation above about 120%;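 further: reporter induced by TNF-alpha stimulation; 100% = median of stimulated DMSO wells and 0% = no signal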
STAT1 act-2: STAT1 activation in STAT3 activator counter-screen; shares compounds with STAT3 act-1; NIH 3T3 STAT1-luciferase reporter, IFN-gamma, luminescence; activation (% of control), % at 5.7 µM; 1,200 compounds, 13% hits;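 active means activation above the solvent-only control well mean plus 3 SD, set per screening run, cut at about 120% in these data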;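 further: 100% = IFN-gamma with DMSO median signal so 100% means no change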
Starred values were filed as active, the others as inactive; x = not tested or not shown. Shown are actives, neighbours in structure and some others; about 4.9% of the full set was active somewhere.

SMILES	STAT1 inh	STAT1 act-1	STAT3 inh	NF-kB expr up	APP 5'UTR act	STAT3 act-1	STAT3 act-2	NFkB act STAT3ct	STAT1 act-2
Cc1c(C(=O)Nc2ccccn2)oc2ccccc12	-28	124	-59	4.5*	153*	154*	218*	142*	173*
CCCCNC(=O)CCn1c(=O)c2ccccc2n(CC(=O)NCCc2ccc(OC)c(OC)c2)c1=O	14	87	10	1.5	2	98	x	x	x
O=C(Nc1ccc(O)cc1)c1cc2ccccc2c(=O)s1	-26	122	16	3	56	89	x	x	x
COc1ccc(NC(=O)c2cn(-c3ccccc3)nc2-c2cc3ccccc3o2)cc1	-8	107	30	0.82	31	83	x	x	x
CC(C)Cn1c(-c2cccs2)nc2ccccc21	-4	104	-3	0.98	-6	100	x	x	x
O=C(Nc1nnc(CC(=O)N2CCOCC2)s1)c1cccs1	1	96	-53	1.2	-6	147*	98	106	106
CCn1c(SCc2nc3ccccc3s2)nnc1-c1cccs1	-19	117	-40	1.1	56	142*	143*	115	129*
C/C(=N\Nc1ccc(Cl)cc1)c1ccccn1	-21	119	-50	2.9	54	139*	140*	123*	148*
COc1ccc(S(=O)(=O)N2CCN(c3ccc4nnc(-c5ccccc5)n4n3)CC2)cc1	-4	104	-41	0.73	0	143*	120	107	113
CNc1ccc(/C=C/C(=O)c2cccc3ccccc23)cc1[N+](=O)[O-]	-2	101	25	1.2	-17	80	x	x	x
O=[N+]([O-])c1cccc(/C=N/Nc2nc(NCc3ccccc3)nc(N3CCOCC3)n2)c1O	6	94	16	1.2	-33	91	x	x	x
CCN1CCN(c2ccc(NC(=O)c3ccc4c(c3)[nH]c(=O)n4Cc3ccc(F)cc3)cc2)CC1	8	93	6	0.72	6	98	x	x	x
CC(C)(C)C(=O)Cn1c(=O)n(-c2ccc(F)cc2F)c(=O)c2sccc21	3	96	2	1.2	25	100	x	x	x
Cn1c(CN2CCN(c3cccc(Cl)c3)CC2)nc2ccccc21	4	100	-42	0.78	-8	139*	123	108	104
COc1ccccc1NC(=O)C1=C(C)NC(=O)NC1c1ccccc1[N+](=O)[O-] (configuration not stated)	12	88	-44	1	7	144*	138*	104	99
CCC1CCC(C(=O)NC(CCSC)C(=O)NCCN(CC(C)C)CC(C)C)CC1 (configuration not stated)	3	96	-5	0.81	27	106	x	x	x
CCOC(=O)c1ccc(NC(=O)CN2C(=O)NC3(CCCCCC3)C2=O)cc1	1	100	-10	2.4	10	108	x	x	x
COc1cc(NC(=O)c2cc(C(C)C)on2)cc(OC)c1OC	5	96	16	0.9	4	91	x	x	x
CC(C(=O)NN)c1ccc([N+](=O)[O-])cc1 (configuration not stated)	-7	103	1	0.96	7	103	x	x	x
CCCCCC(=O)Nc1nc(C)c(-c2csc(Nc3ccc(Cl)cc3)n2)s1	15	87	-60	1	5	148*	130	104	98
Cc1nc(/N=C(\N)NC(=O)c2ccccc2)nc2ccccc12	-2	102	-78	0.98	15	177*	168*	121*	116
Nc1nnc(-c2ccccc2[N+](=O)[O-])o1	-12	109	8	1	14	96	x	x	x
Cc1ccc(OCC(=O)Nc2cccc3nsnc23)c(C)c1	5	95	-53	0.9	19	145*	131	105	94
